Compound activity as filed in PubChem BioAssay.
Most compounds without a hit are left out; they make up all but 1.5% or so of the library.
Hck Nef HTS: inhibitors of Nef-activated human Hck kinase, primary screen, biochemical, Z-Lyte FRET, 384-well, Hck-YEEI. inhibition, % at 20 µM. 0.68% of 220,000 active. Recombinant Hck-YEEI plus Nef, Z-Lyte FRET kinase assay. Tyrosine-protein kinase HCK (Homo sapiens), P08631;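 active means Hck-Nef kinase inhibition above about 50%, limit read from the data; inactive means inhibition below that limit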;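 further: 0% = DMSO with Hck plus Nef and 100% = Hck alone without Nef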
Runt-SMMHC FRET: inhibitors of RUNX1 Runt–CBFb-SMMHC binding, primary screen, biochemical, FRET, Cerulean-Runt, Venus-CBFb-SMMHC, uHTS. Runt-related transcription factor 1 (Homo sapiens) + Core-binding factor subunit beta …. Cerulean-Runt/Venus-CBFb-SMMHC FRET ratio 530/480, 1 h. inhibition, % at 20 µM. 0.74% of 220,000 active. AID 1434, 2008;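 active means mean inhibition across duplicate retests at 20 µM reaching about 50%, limit read from the data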;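 further: 0% = DMSO wells and 100% = wells with excess untagged CBFb-SMMHC; inhibitors lower the FRET ratio by blocking Runt binding to CBFb-SMMHC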
Target sequence (Q01196 whole entry, looked up): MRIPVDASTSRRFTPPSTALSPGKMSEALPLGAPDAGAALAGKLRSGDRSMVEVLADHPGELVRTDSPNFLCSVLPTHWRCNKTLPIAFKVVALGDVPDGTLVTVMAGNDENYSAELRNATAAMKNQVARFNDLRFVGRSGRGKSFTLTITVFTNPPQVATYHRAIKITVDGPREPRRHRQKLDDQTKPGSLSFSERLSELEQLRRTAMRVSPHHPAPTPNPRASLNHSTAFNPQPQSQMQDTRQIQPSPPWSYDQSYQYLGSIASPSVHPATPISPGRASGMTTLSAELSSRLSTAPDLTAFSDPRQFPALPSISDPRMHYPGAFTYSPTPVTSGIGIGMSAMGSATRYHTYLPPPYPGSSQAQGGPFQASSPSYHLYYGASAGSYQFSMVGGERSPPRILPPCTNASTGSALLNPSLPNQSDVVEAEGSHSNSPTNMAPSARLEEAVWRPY
Target sequence (Q13951 whole entry, looked up): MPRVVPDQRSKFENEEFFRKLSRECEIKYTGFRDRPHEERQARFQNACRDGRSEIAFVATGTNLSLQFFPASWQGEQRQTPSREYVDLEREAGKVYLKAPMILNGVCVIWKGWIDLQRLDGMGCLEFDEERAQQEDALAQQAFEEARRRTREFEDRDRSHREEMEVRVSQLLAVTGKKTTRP
CaV13 FRET inh: Disruptors of the CACNA1D IQ motif to Ca2+-dependent inactivation inhibitor domain association, primary screening, Förster resonance energy transfer in intact living …; AID 743397; HEK cells, CFP/YFP FRET ICDI-IQ, plate reader, 10 min; percent FRET-ratio fall versus neutral wells; inhibition, % at 12.3 µM; 0.098% of 340,000 active;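 active means mean replicate inhibition of at least 30% and at least 1% of replicates passing that level; inconclusive means only one of the two criteria is met; inactive means neither criterion is met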;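 further: 0% = median of the neutral control wells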
RanGTP-Impb inh: inhibitors of RanGTP-importin-beta interaction, primary screen, biochemical, FRET, CFP-Ran, YFP-importin-beta, homogeneous. 1.1% of 300,000 active. inhibition, % (test concentration not listed). cell-free CFP-Ran/YFP-importin-beta FRET ratio;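 active means more than half of the replicate wells show a fall in the fluorescence ratio signal beyond about 16%, limit read from the data, passing the limit was not always enough; inconclusive means exactly half of the replicate wells pass the set limit; inactive means fewer than half of replicates pass the limit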;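 further: 0% = DMSO wells and 100% = Ran loaded with GDP instead of GTP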
Runt-CBFb FRET: inhibitors of RUNX1 Runt–CBFb binding, primary screen, biochemical, FRET, Cerulean-Runt, Venus-CBFb, uHTS; 0.46% of 220,000 active; Cerulean-Runt/Venus-CBFb FRET ratio 530/480, 1 h; AID 1496, 2009; inhibition, % at 20 µM;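 active means inhibition over about 50% at 20 µM in the single-dose screen, limit read from the data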;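 further: 0% = DMSO wells and 100% = excess unlabeled CBFb competitor control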
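test system = Cerulean-Runt domain fusion protein, energy donor | probe or stimulus = Venus-CBFb binding partner, 100 nM | incubation = two 1 h room-temperature incubations shielded from light | detection = fluorescence energy transfer, 422 nm excitation, 530/480 nm emission | measure = loss of energy transfer signal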
RUNX1 CBFb TR: inhibitors of RUNX1 Runt–CBFb binding, biochemical, TR-FRET; inhibition, % at 20 µM; shares compounds with Runt-CBFb FRET; 20% of 480 active; TR-FRET RUNX1 Runt domain-CBFb binding; in the data active means inhibition above about 40%
Active calls of the source: *; ? = inconclusive; . = not tested or not shown.

SMILES	Hck Nef HTS	Runt-SMMHC FRET	CaV13 FRET inh	RanGTP-Impb inh	Runt-CBFb FRET	RUNX1 CBFb TR
CCOC(=O)c1cnc(-n2nc(C)cc2C)nc1Nc1ccc2c(c1)OCO2	.	-2	.	.	73*	-8
CC1(C)Cc2c(sc3nc(C4CCCCC4)n(N)c(=O)c23)CO1	-4	2	-4	5	1	.
O=C(CSc1nnc(CNC(=O)c2ccco2)o1)Nc1ccccc1	15	-2	21	1	1	.
CC(c1ccccc1C(O)c1ccccc1)N(C)C (centres undefined)	1	0	-9	3	57*	-14
Cc1ccc(-c2csc(NC(=O)CN3CC(C)OC(C)C3)n2)cc1 (centres undefined)	.	.	-5	0	.	.
CS(=O)(=O)c1sc2nc(-c3cccs3)cc(-c3ccccc3)c2c1N	0	85*	-6	-2	54*	17
Cc1ccc(NC(=S)N(CCN(C)C)Cc2cccs2)c(C)c1	22	43	-8	-1	54*	23
Nc1nc2ccc(S(=O)(=O)N3CCCCC3)cc2s1	-1	56	-8	-5	56*	6
Cc1ccc2c(cnn2C(=O)CCC(=O)N2CCCCC2C)c1 (centres undefined)	.	.	-6	0	.	.
O=CN/C=C/c1cc(O)ccc1O	-141	59*	.	.	65*	-2
CC(OC(=O)c1ccccc1C(=O)N(C)C1CCCCC1)C(=O)NC1(C#N)CCCCC1 (centres undefined)	.	.	-6	.	.	.
CCc1ccccc1NC(=O)c1cc(=O)c2ccccc2o1	9	-2	-5	-2	1	.
O=S1(=O)C[C@@H](N2CCN(CC3CC3)CC2)[C@H](COCc2ccccc2)N1	.	.	-6	.	.	.
COc1ccc(CNC(=O)CCCNC(=O)c2ccc(Cl)cc2)cc1OC	.	.	-18	-3	.	.
N#Cc1ccc(/C=N/NC(=O)c2cccc(S(=O)(=O)N3CCOCC3)c2)cc1	-15	-1	3	32*	1	.
O=C(CSc1nnc(CNC(=O)c2ccco2)o1)Nc1nc2ccccc2s1	-7	21	-5	2	56*	64*
N#C/C(=C\c1c(N2CCCCCC2)nc2ccccn2c1=O)C(=O)NCc1ccco1	-3	-3	-20	6	75*	22
CC(C)c1cc(=O)oc2c3c4c(cc12)CCCN4CCC3	52*	-3	.	29*	14	.
Cc1onc(-c2ccccc2)c1C(=O)NC(=S)Nc1sc2c(c1C#N)CCCC2	-3	37	2	0	51*	10
Cc1nc([N+](=O)[O-])cn1CC(=O)c1ccc(F)cc1	.	.	.	-2	.	.
O=S(=O)(Nc1ccc2c(c1)OCO2)c1ccc(Cl)cc1F	.	.	-2	.	.	.
Cc1ccc(CN2CCC2(C)C(=O)NC2CCc3ccccc32)cc1 (centres undefined)	.	.	-4	.	.	.
O=C1NCCCC2c3c(cc(Br)c(O)c3Br)OC12N1CCCCC1 (centres undefined)	3	47	-5	3	50*	63*
CC(C)Cc1csc(NC(=O)c2ccccc2Cl)c1C(=O)O	1	-9	-6	-4	105*	3
Oc1ccc(N2Cc3ccccc3C2)cc1	.	.	.	5	.	.
SMILES	Hck Nef HTS	Runt-SMMHC FRET	CaV13 FRET inh	RanGTP-Impb inh	Runt-CBFb FRET	RUNX1 CBFb TR
Cc1ccc(/C=c2\sc3nc(-c4ccco4)nn3c2=O)o1	13	29	.	12	53*	88*
Cc1ccc2c(c1)sc(C)[n+]2CCCS(=O)(=O)[O-]	31	50	-1	1	58*	29
O=C(NCCc1ccco1)c1cc(COc2cccc(C(F)(F)F)c2)on1	.	.	-7	-7	.	.
Fc1ccc(-c2ccnc(=S)[nH]2)cc1	-2	34	-7	0	52*	2
CCc1ccc(CN2CCC(n3nccc3NC(=O)Cc3ccccc3)CC2)o1	.	.	.	-3	.	.
O=C(NNc1c2ccccc2nc2ccccc12)c1ccc(O)cc1	1	58*	44*	36*	52*	-45
Cn1ccnc1Sc1nc2ccccc2nc1NS(=O)(=O)c1ccccc1	-3	73*	-6	?	61*	54*
CCCC(=O)Nc1nc2ccc(OC)cc2s1	-1	-2	-7	0	-1	.
O=C(NCCCN1CCOCC1)C(=O)NCCc1ccccc1	2	0	-7	2	0	.
CC(=O)Nc1ccc(S(=O)(=O)N2CCN(c3cc(C(F)(F)F)ccn3)CC2)cc1	10	-3	-2	2	56*	76*
CCOc1ccc2c(C)c(Cl)c(=O)oc2c1	-2	-1	-2	3	1	.
CCC1CCCCN1C(=O)CSc1nc(N)c(NC(=O)c2ccco2)c(=O)[nH]1 (centres undefined)	-4	-12	-3	2	63*	-9
Clc1ccc(-c2nc3ccncc3[nH]2)cc1	5	20	-8	?	59*	-10
Cc1cc(C)nc(SCNC(=O)c2ccccc2)n1	8	18	-8	-6	69*	-14
Cc1ccc(C(=S)N2CCN(Cc3ccccc3)CC2)cc1	14	38	-5	1	52*	42*
CN1/C(=C\C(=O)c2cccnc2)Sc2ccccc21	44	51*	-7	10	66*	14
CN(C)c1ccc(/C=C(\C#N)C(=O)NCc2ccco2)cc1	4	58*	.	?	90*	.
COc1cccc(/C=C2\Oc3cc(OCC(=O)N4CCCC4)ccc3C2=O)c1OC	.	.	-3	-3	.	.
CCc1c(C)c(C#N)c2nc3ccccc3n2c1Nc1c(C)n(C)n(-c2ccccc2)c1=O	8	92*	-5	40*	56*	24
Oc1ccc(O)c(Cc2nc3ccccc3[nH]2)c1	17	5	-4	-1	53*	24
